Assay outcomes (PubChem BioAssay)
Yeast lifespan up = yeast lifespan extension; S. cerevisiae growth with nicotinamide, OD615; deaD strain in restrictive glucose medium; inhibition of the nicotinamide effect, % at 10 µM; 130,000 compounds, 0.68% hits;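 active = inhibition above a set limit, placed 3 SD over the median of all compounds, cut at about 26% in these data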;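 also: 0% = nicotinamide-treated wells and 100% = cells grown without nicotinamide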
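Material: Modified budding yeast, DeaD strain | Medium: Restrictive glucose medium | Probe or stimulus: 1.5 mM nicotinamide | Dosing: Single dose 10 µM compound, 0.25% DMSO | Times: 48 h at 30 °C | Technique: OD615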
WT yeast gro inh = growth inhibition of WT yeast, mitochondrial fusion screen; inhibition, % at 10 µM; mitochondrial fusion phenotypic screen, WT strain; 190,000 compounds, 2.1% hits; in the data active = inhibition above about 58%; tested in S. cerevisiae
RAM inhibit = blocks the yeast RAM network. S. cerevisiae dse1pr::URA3 reporter, 5-FOA growth OD615, 2 d; analog-sensitive cbk1-as2 kinase mutant strain. AID 868. 190,000 compounds, 1.8% hits. inhibition, % at 50 µM;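 active = inhibition above a set limit, 3 SD over mean compound inhibition, cut at about 8.4% in these data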;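 also: 0% = DMSO-only wells with no growth and 100% = 10 µM 1-NA-PP1 full growth; inhibition rescues growth on 5-FOA so higher OD means more RAM inhibition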
Yeast growth inh = reduces growth of yeast BB579 in restrictive medium. S. cerevisiae BB579 growth, OD615, 48 h. inhibition, % at 10 µM. 140,000 compounds, 0.51% hits;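 active = inhibition above a set limit, 3 SD over the mean compound inhibition, cut at about 44% in these data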
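Assay system – yeast BB579 (DeaD) · Dosing – single compound dose of 10 µM, 0.25% DMSO final · Detection – OD615 turbidity measurement · Buffer or medium – CSMM-D restrictive synthetic medium containing dextrose (glucose) · Benchmarks – positive control amphotericin B 10 µg/mL · Incubation – 48 h exposure, 30 °C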
* = called active by the depositor; · = no result shown. The list is not random: actives were taken first. Their share in the collection is about 4.3%.

SMILES	Yeast lifespan up	WT yeast gro inh	RAM inhibit	Yeast growth inh
COc1ccc(/C=C/C(=O)c2oc3ccc(F)cc3c2C)cc1	5.0	0.4	10.7*	-40.8
O=C(Nc1ccccc1N1CCOCC1)c1cccc(NS(=O)(=O)c2ccc(F)c(F)c2)c1	·	13.9	6.2	·
COC(=O)c1c(C(=O)OC)c(-c2ccc(Cl)cc2)n2c1CS(=O)(=O)C2	·	-2.7	-0.6	·
CC1CCCC(C)N1C(=O)c1cc(-c2ccc(Cl)c(Cl)c2)on1 (centres undefined)	-4.7	3.2	10.6*	-40.2
COc1ccc(NC(=S)Nc2ccc(OCc3ccccc3)cc2)c(OC)c1	-7.1	67.4*	6.6	-3.7
Cc1cc(C)nc(-n2cc(C(=O)c3cc(F)ccc3O)cn2)n1	30.4*	15.5	-1.7	-27.8
O=C(/C=C/c1ccc(Br)o1)NC(c1ccccc1)c1ccccc1	-0.8	63.0*	3.9	-24.2
COC(=O)C1=C(CSCc2ccccc2)NC(=O)NC1c1cc(C)ccc1C (centres undefined)	-3.6	-3.5	2.6	-24.4
Oc1ccc(-c2nc3c4c(ncn3n2)-c2ccccc2CC42CCCC2)cc1	2.0	96.0*	8.1	-48.2
CCOC(=O)Cn1cc(C#N)c2cccc(CC)c21	·	13.9	-0.4	·
CN1C(=O)CSC1=NC12CC3CC(CC(C3)C1)C2	53.1*	9.8	1.9	-0.1
Cc1ccc2oc(=O)c3cc(C(=O)N4CCN(c5ncccn5)CC4)sc3c2c1	·	23.6	·	·
CCOc1ccc(NC(=O)NNC(=O)c2ccc(CC)s2)cc1	·	7.0	3.5	·
CCOC(=O)c1sc(NC(=O)CC)c(C#N)c1C	·	7.8	4.1	·
CC1CN(c2oc(Cc3cccc4ccccc34)nc2C#N)CC(C)O1 (centres undefined)	-13.2	60.5*	9.9*	-4.1
CCc1nn(C(C)C(=O)N2CCN(Cc3ccccc3)CC2)c(=O)c2cc3occc3n12 (centres undefined)	-6.3	58.1*	0.0	-27.1
O=C1CC(=C2c3ccccc3-c3ccccc32)C(=O)N1CCCCN1CCN(c2ccccc2)CC1	·	21.9	4.9	15.7
CC1CCCN(c2ccc([N+](=O)[O-])cc2C(=O)c2ccccc2)C1 (centres undefined)	16.3	39.8	9.6*	-26.9
COc1cc(OC)cc(-c2nnc(SCc3c(F)cccc3Cl)o2)c1	1.2	37.8	8.9*	-53.4
O=c1cc(N2CCCCC2)c(-c2ccccc2)nn1Cc1ccccc1Cl	-6.3	88.3*	3.5	-5.0
O=C(c1cccs1)N1N=C(c2ccccc2)CC1c1ccccc1 (centres undefined)	-1.2	66.9*	4.7	-43.7
CCOc1cccc(C(=O)Nc2ccc3oc(Cc4ccc(Cl)cc4)nc3c2)c1	-3.8	58.8*	10.6*	-40.4
COCc1cc(=O)[nH]c(Sc2c(-c3ccccc3)c3ccc(Cl)cc3[nH]c2=O)n1	-0.8	-6.7	3.2	-0.8
CC1(C)Cc2nc3oc4c(=O)n(CC(=O)Nc5ccccc5)cnc4c3cc2CO1	4.8	9.8	3.4	-23.2
CN1CCN(C(=O)C2=C[C@@H](C3CCCCC3)C[C@@H](OCCCCO)O2)CC1	·	3.0	0.0	·
SMILES	Yeast lifespan up	WT yeast gro inh	RAM inhibit	Yeast growth inh
CC(=O)NN1C(=O)/C(=C\c2ccccc2)SC1=S	-17.7	43.9	0.9	-44.3
COc1ccc(Cl)cc1NC(=O)CCNC(=O)OCc1ccccc1	·	1.7	-0.1	·
Cc1ccc(NC(=O)CCn2nc([N+](=O)[O-])cc2C)nc1	27.1*	10.9	-0.3	-11.8
CCOC(=O)C1(CCOc2ccccc2)CCN(Cc2ccc(NC(C)=O)cc2)CC1	·	-13.0	0.4	·
C=CCSc1nc2ccccc2n1C(=O)/C=C/c1ccc(OC)c(OC)c1	-6.6	·	6.3	-11.1
CCOc1ccc(-n2cc(C(=O)Nc3cccc(Cl)c3)c3cc(OC)c(OC)cc3c2=O)cc1	0.0	1.3	8.9*	-35.6
COc1ccc(CC2S/C(=N/N=C/c3ccc(O)cc3)NC2=O)cc1 (centres undefined)	·	-7.3	5.1	·
COc1cccc(-c2nnc3sc(-c4ccccc4)nn23)c1	·	3.1	8.9*	-16.8
OC(CNCC1CCCO1)Cn1c2ccc(Cl)cc2c2cc(Cl)ccc21 (centres undefined)	-33.3	7.2	-0.8	-65.9
CC1=CC(C)C2(CO)COC(c3ccccc3O)C1C2C (centres undefined)	1.8	2.5	0.4	-23.9
O=C(NCC1CCCO1)C1CCC(=O)N1Cc1ccccc1Cl (centres undefined)	-6.4	91.3*	-0.9	-22.3
COC(=O)c1ccc(CNC(=O)COC(=O)c2ccc(N(C)C)cc2)cc1	·	-11.8	2.2	·
Cc1onc(-c2ccccc2Cl)c1C(=O)Nc1nnc(-c2ccc(F)cc2)s1	-6.8	50.5	2.3	-15.9
CCNC(=S)N1CCN(CC)CC1	·	16.4	3.7	·
Cc1cccc(NC(=S)N(C)Cc2cn(C)c3ccccc23)c1	-1.1	72.0*	3.4	-36.2
O=C(O)CCC(=O)Nc1ccccc1Oc1ccccc1	·	8.9	-0.6	·
CN1OC(c2ccccc2)=C(CO)C1c1ccccc1 (centres undefined)	51.2*	-18.6	0.9	-33.6
CC[C@H](C)[C@H](NC(N)=O)C(=O)NCCc1ccc(Cl)cc1Cl	·	0.1	1.3	·
Cc1cccc(OCC(=O)Nc2ccc(N3CCN(C(=O)c4ccccc4)CC3)cc2)c1	0.8	7.0	2.3	-8.1
O=C(Cn1ccc2ccccc2c1=O)NCCC(=O)N1CCN(c2cccc(Cl)c2)CC1	0.7	9.8	9.7*	-79.7
CCC[C@@H]1C[C@@]1(CCC)[C@@H](NP(=O)(c1ccccc1)c1ccccc1)c1ccc(C(=O)OC)cc1	8.7	68.0*	5.8	-51.0
Nc1nc(-c2ccc(Cl)cc2)nn1C(=O)c1ccco1	·	4.8	1.3	·
C=CCN=c1scc(-c2ccccc2)n1/N=C/c1ccccn1	-5.5	75.3*	-0.5	4.5
O=C(Nc1ccc(N2CCCCC2)c(Cl)c1)c1ccc2c(c1)OCCO2	-13.4	68.5*	0.6	-19.0
CC(=O)NS(=O)(=O)c1cccnc1Nc1ccc(Cl)cc1	-5.2	-7.7	0.3	-67.2
SMILES	Yeast lifespan up	WT yeast gro inh	RAM inhibit	Yeast growth inh
Cc1cccc(NC(=O)NCCc2ccc(Cl)cc2)c1	·	7.6	0.4	·
N#Cc1nc(COc2ccccc2)oc1N1CCOCC1	-6.9	-8.0	1.0	-25.1
Fc1ccccc1N=C1NN=C(c2ccccc2)CS1	·	26.8	1.6	·
Cc1ccc(SCc2ccc(C(=O)Nc3ccccc3C(=O)NC(C)C)cc2)cc1	4.8	8.8	9.1*	-38.7
COC(=O)CCCCCN1C(=O)NC(c2ccccc2)C(C(=O)OCc2ccccc2)=C1C (centres undefined)	6.9	30.1	4.6	-54.6
O=C(OCC(=O)N1CCN(C(=O)c2ccco2)CC1)c1cn(-c2ccccc2)nc1-c1ccccc1	-6.7	80.2*	3.6	-29.6
C=C(C)CNC(=S)NN=C1c2ccccc2-c2ccccc21	·	69.9*	4.4	·
COc1ccc(C(=O)O/N=C(\N)Cc2ccc(Cl)c(Cl)c2)cc1OC	-3.0	94.0*	-0.7	-61.1
COc1ccc(CN(Cc2cccnc2)C(=S)NCCc2ccccc2)cc1OC	-11.1	0.9	1.9	-18.9
Cc1cc(OCC(=O)N(C(C)C)C(C)C)cc(C)c1Br	-2.8	11.2	0.7	-38.9
COc1ccc(/C=C/C(=O)OCC(=O)c2c(C)[nH]c3ccccc23)cc1OC	-2.4	32.9	0.4	-17.4
